Reference: ChEMBL document CHEMBL1124144, “Electrophysiologic and antiarrhythmic activities of 4-amino-N-[2-(diethylamino)ethyl]-3,5-dimethylbenzamide, a sterically hindered procainamide analogue” (1988)

Key:
Canis familiaris [1] = species on record: Canis familiaris; test: Resting potential at 3 x 10e-4 M in Canine Purkinje fibers; format: functional, Canis lupus familiaris, Purkinje fiber
Summary of the method: (§1)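 Canine Purkinje fibres superfused with Tyrode's solution (K+ 4.0, Mg2+ 1.0, Ca2+ 4.0, HCO3- 18.0, glucose 5.5 mM), paced at 1000 ms cycle length with 0.5-ms pulses at 1.5× threshold. Transmembrane potentials were recorded with 3 M KCl microelectrodes. Drug was added to the superfusate at 3 × 10^-4 M final and read at stable effect (~30 min). Each cell served as its own control. Values are mean ± SEM, four or five experiments, five tissues per drug from different dogs. Compared by ANOVA/Fisher's LSD.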

Canis familiaris [2] = test: Maximal upstroke velocity when 3*10e-4 M compound was administered in Canine Purkinje fibers; format: functional; details: Canis lupus familiaris; Purkinje fiber; summary of the method: as §1
Canis familiaris [3] = test: Percent change in maximal upstroke velocity when 3*10e-4 M compound was administered in Canine Purkinje fibers; format: functional; details: Canis lupus familiaris; Purkinje fiber; summary of the method: as §1
Canis familiaris [4] = test: Action potential duration when no compound was administered in Canine Purkinje fibers measured at 95% repolarization; format: functional, Canis lupus familiaris, Purkinje fiber; summary of the method: as §1
Canis familiaris [5] = test: Amplitude when no compound was administered in Canine Purkinje fibers; format: functional, Canis lupus familiaris, Purkinje fiber; summary of the method: as §1
Canis lupus familiaris [6] = species on record: Canis lupus familiaris; test: (§2) Sodium channel inactivating potency at 3*10e-4 M; format: functional
Summary of the method: (§3)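 Recovery from sodium-channel inactivation in paced canine Purkinje fibres: a premature S2 stimulus was given immediately after full repolarization. It was expressed as the ratio of premature to paced action potential rate of rise. Drug was present at 3 × 10^-4 M final, read after ~30 min. Each cell was its own control. Values are mean ± SEM, four or five experiments.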

Canis familiaris [7] = species on record: Canis familiaris; test: Effective refractory period at 3 x 10e-4 M in Canine Purkinje fibers; format: functional, Canis lupus familiaris, Purkinje fiber; summary of the method: as §1
Canis familiaris [8] = test: Maximal upstroke velocity when no compound was administered in Canine Purkinje fibers; format: functional; details: Canis lupus familiaris; Purkinje fiber; summary of the method: as §1
Canis lupus familiaris [9] = species on record: Canis lupus familiaris; test: as §2; format: functional; summary of the method: as §3; remark: listed apart in the source
Canis familiaris [10] = species on record: Canis familiaris; test: Percent change of effective refractory period at 3 x 10e-4 M, in Canine Purkinje fibers; format: functional, Canis lupus familiaris, Purkinje fiber; summary of the method: as §1
Canis familiaris [11] = test: Effect on ouabain-induced arrhythmias in pentobarbital anesthetized dogs; format: functional, Canis lupus familiaris
Summary of the method: (§4)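 Male beagles (12–15 kg) were given pentobarbital 35 mg/kg iv plus 5 mg/kg 15 min later. Ouabain went into the cephalic vein at 50 µg/kg, then 10 µg/kg every 15 min (extra 5 µg/kg if needed) until arrhythmia was sustained. After 30 min of arrhythmia, drug in water was infused iv at 200 µg/kg/min, raised to 500 µg/kg/min after 10 min, until conversion to sinus rhythm. n = 5.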

Canis familiaris [12] = test: Effect on conversion dose required for arrhythmias in pentobarbital anesthetized dogs; format: functional, Canis lupus familiaris; summary of the method: as §4
Canis familiaris [13] = species on record: Canis familiaris; test: Percent change of amplitude at 3 x 10e-4 M concentration in Canine Purkinje fibers; format: functional, Canis lupus familiaris, Purkinje fiber; summary of the method: as §1
Canis familiaris [14] = test: Action potential duration when no compound was administered in Canine Purkinje fibers measured at 70% repolarization; format: functional, Canis lupus familiaris, Purkinje fiber; summary of the method: as §1
Canis familiaris [15] = species on record: Canis familiaris; test: Percent change of action potential duration at 3 x 10e-4 M, measured at 95% repolarization in Canine Purkinje fibers; format: functional, Canis lupus familiaris, Purkinje fiber; summary of the method: as §1
Canis familiaris [16] = species on record: Canis familiaris; test: Percent change of action potential duration at 3 x 10e-4 M, measured at 70% repolarization; format: functional, Canis lupus familiaris; summary of the method: as §1
Canis lupus familiaris [17] = species on record: Canis lupus familiaris; test: Sodium channel inactivating potency in the absence of compound (control); format: functional; summary of the method: as §3
Canis familiaris [18] = test: Resting potential when no compound was administered in Canine Purkinje fibers; format: functional, Canis lupus familiaris, Purkinje fiber; summary of the method: as §1
Canis familiaris [19] = test: Effective refractory period when no compound was administered in Canine Purkinje fibers; format: functional, Canis lupus familiaris, Purkinje fiber; summary of the method: as §1
Canis familiaris [20] = species on record: Canis familiaris; test: Amplitude at 3 x 10e-4 M concentration in Canine Purkinje fibers; format: functional, Canis lupus familiaris, Purkinje fiber; summary of the method: as §1
Canis familiaris [21] = species on record: Canis familiaris; test: Percent change of resting potential at 3 x 10e-4 M in Canine Purkinje fibers; format: functional, Canis lupus familiaris, Purkinje fiber; summary of the method: as §1
Canis familiaris [22] = species on record: Canis familiaris; test: Action potential duration at 3 x 10e-4 M measured at 95% repolarization in Canine Purkinje fibers; format: functional, Canis lupus familiaris, Purkinje fiber; summary of the method: as §1
Canis familiaris [23] = species on record: Canis familiaris; test: Action potential duration at 3 x 10e-4 M measured at 70% repolarization; format: functional, Canis lupus familiaris; summary of the method: as §1
Rattus norvegicus [24] = test: Plasma concentration in rat 2 hr after administration at a dose of 25 mg/kg; format: functional, organism-based; parameters: dose 25 mg/kg
Summary of the method: (§5)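 Fischer 344 rats were given 25 mg/kg in water iv via the jugular vein, three per group. Plasma was taken by cardiac puncture at set times. Parent drug and N-acetyl metabolite were quantified by GC with a nitrogen-phosphorus detector after alkaline extraction with an internal standard. The assay was linear 1–10 µg/mL. Values are mean ± SEM.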

Rattus norvegicus [25] = test: Plasma concentration in rat 30 minutes after administration at a dose of 25 mg/kg; format: functional, organism-based; parameters: dose 25 mg/kg; summary of the method: as §5
Rattus norvegicus [26] = test: Plasma concentration in rat 4 hr after administration at a dose of 25 mg/kg; format: functional, organism-based; parameters: dose 25 mg/kg; summary of the method: as §5

| Structure (SMILES) | Resting potential (Canis familiaris [1]) | Vmax (Canis familiaris [2]) | Vmax (Canis familiaris [3]) | APD95 (Canis familiaris [4]) | Amplitude (Canis familiaris [5]) | ERP (Canis familiaris [7]) | Vmax (Canis familiaris [8]) | Na+ inactivation (Canis lupus familiaris [9]) | ERP (Canis familiaris [10]) | Ouabain dose (Canis familiaris [11]) | Conversion dose (Canis familiaris [12]) | Amplitude (Canis familiaris [13]) | APD70 (Canis familiaris [14]) | APD95 (Canis familiaris [15]) | APD70 (Canis familiaris [16]) | Na+ inactivation (Canis lupus familiaris [17]) | Resting potential (Canis familiaris [18]) | ERP (Canis familiaris [19]) | Amplitude (Canis familiaris [20]) | Resting potential (Canis familiaris [21]) | also measured |
| --- | --- | --- | --- | --- | --- | --- | --- | --- | --- | --- | --- | --- | --- | --- | --- | --- | --- | --- | --- | --- | --- |
| CCN(CC)CCNC(=O)c1cc(C)c(N)c(C)c1 | -81 mV | 387 V s-1 | -38% | 426 ms | 131 mV | 282 ms | 632 V s-1 | 0.91 | -18% | 0.069 mg/kg | 14.3 mg/kg | -11% | 363 ms | -17% | -37% | 0.99 | -92 mV | 351 ms | 117 mV | -12% | Na+ inactivation (Canis lupus familiaris [6]): -7%; APD95 (Canis familiaris [22]): 353 ms; APD70 (Canis familiaris [23]): 227 ms |
| CCN(CC)CCNC(=O)c1ccc(N)cc1 [PROCAINAMIDE] | -91 mV | 345 V s-1 | -31% | 347 ms | 127 mV | 321 ms | 501 V s-1 | 0.96 | 6% | 0.068 mg/kg | 19 mg/kg | -7% | 285 ms | 5% | 1% | 1 | -93 mV | 308 ms | 119 mV | -2% | Plasma concentration (Rattus norvegicus [24]): 0.36 µg/mL; Plasma concentration (Rattus norvegicus [25]): 2.29 µg/mL; Plasma concentration (Rattus norvegicus [26]): 2.3 µg/mL; Na+ inactivation change (Canis lupus familiaris [9]): -3%; APD95 (Canis familiaris [22]): 361 ms; APD70 (Canis familiaris [23]): 284 ms |
| CCN(CC)CCNC(=O)c1ccc(N)c(C)c1 | -85 mV | 282 V s-1 | -39% | 363 ms | 129 mV | 283 ms | 462 V s-1 | 0.88 | -6% | 0.065 mg/kg | 18.3 mg/kg | -12% | 292 ms | -7% | -16% | 0.96 | -89 mV | 303 ms | 114 mV | -4% | Na+ inactivation (Canis lupus familiaris [6]): -9%; APD95 (Canis familiaris [22]): 336 ms; APD70 (Canis familiaris [23]): 244 ms |
